Reference: ChEMBL document CHEMBL3994579, “Synthesis and antibacterial activity of novel 3-O-descladinosylazithromycin derivatives” (2017)
Converted amounts (≈) assume the structure as drawn.

What was measured:
Type in all cases: functional
Streptococcus pyogenes [1] = experiment: Antibacterial activity against erythromycin-resistant Streptococcus pyogenes R1 clinical isolate by broth microdilution method
Escherichia coli = experiment: Antibacterial activity against penicillin-susceptible Escherichia coli ATCC 25922 by broth microdilution method
How it was run: (§1)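 MICs were determined in vitro by broth microdilution following the NCCL-recommended method. Azithromycin and clarithromycin were run alongside as reference antibiotics on the same strain panel.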

Streptococcus pyogenes [2] = experiment: Antibacterial activity against erythromycin-susceptible Streptococcus pyogenes clinical isolate by broth microdilution method; how it was run: as §1
Streptococcus pyogenes [3] = experiment: Potency index, ratio of azithromycin MIC to test compound MIC for erythromycin-resistant Streptococcus pyogenes R1 clinical isolate
Staphylococcus aureus [4] = experiment: Antibacterial activity against […] Staphylococcus aureus ATCC 29213 by broth microdilution method
How it was run: (§2)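 Broth microdilution per NCCL recommendation, read as minimal inhibitory concentration, run alongside azithromycin and clarithromycin references. Strains: S. pneumoniae B1 (erythromycin-resistant, ermB), A22072 (erythromycin-resistant, mefA), AB11 (erythromycin-resistant, erm and mef); S. aureus ATCC29213 ([…]); S. epidermidis clinical isolate (penicillin-resistant, not characterized).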

Streptococcus pneumoniae [5] = experiment: Antibacterial activity against erythromycin-resistant Streptococcus pneumoniae AB11 expressing ermB/mefA genes by broth microdilution method; how it was run: as §2
Streptococcus pneumoniae [6] = experiment: Antibacterial activity against erythromycin-resistant Streptococcus pneumoniae A22072 expressing mefA gene by broth microdilution method; how it was run: as §2
[7] = system: Staphylococcus epidermidis; experiment: Antibacterial activity against penicillin-resistant Staphylococcus epidermidis clinical isolate by broth microdilution method; how it was run: as §2
Pseudomonas aeruginosa = experiment: Antibacterial activity against penicillin-susceptible Pseudomonas aeruginosa ATCC 27853 by broth microdilution method; how it was run: as §1
Bacillus subtilis [8] = experiment: Antibacterial activity against erythromycin/penicillin-susceptible Bacillus subtilis ATCC 9372 by broth microdilution method; how it was run: as §1
Staphylococcus aureus [9] = experiment: Antibacterial activity against erythromycin-susceptible Staphylococcus aureus ATCC 25923 by broth microdilution method; how it was run: as §1
Streptococcus pneumoniae [10] = experiment: Antibacterial activity against erythromycin-resistant Streptococcus pneumoniae B1 expressing ermB gene by broth microdilution method; how it was run: as §2
Streptococcus pyogenes [11] = experiment: Potency index, ratio of clarithromycin MIC to test compound MIC for erythromycin-resistant Streptococcus pyogenes R1 clinical isolate
Streptococcus pneumoniae [12] = experiment: Potency index, ratio of azithromycin MIC to test compound MIC for erythromycin-resistant Streptococcus pneumoniae B1 expressing ermB gene
Streptococcus pneumoniae [13] = experiment: Potency index, ratio of clarithromycin MIC to test compound MIC for erythromycin-resistant Streptococcus pneumoniae AB11 expressing ermB/mefA genes
Streptococcus pneumoniae [14] = experiment: Potency index, ratio of azithromycin MIC to test compound MIC for erythromycin-resistant Streptococcus pneumoniae A22072 expressing mefA gene
Streptococcus pneumoniae [15] = experiment: Potency index, ratio of azithromycin MIC to test compound MIC for erythromycin-resistant Streptococcus pneumoniae AB11 expressing ermB/mefA genes
Streptococcus pneumoniae [16] = experiment: Potency index, ratio of clarithromycin MIC to test compound MIC for erythromycin-resistant Streptococcus pneumoniae A22072 expressing mefA gene
Streptococcus pneumoniae [17] = experiment: Potency index, ratio of clarithromycin MIC to test compound MIC for erythromycin-resistant Streptococcus pneumoniae B1 expressing ermB gene
Bacillus subtilis [18] = experiment: Potency index, ratio of azithromycin MIC to test compound MIC for erythromycin/penicillin-susceptible Bacillus subtilis ATCC 9372
[19] = system: Staphylococcus epidermidis; experiment: Potency index, ratio of azithromycin MIC to test compound MIC for penicillin-resistant Staphylococcus epidermidis clinical isolate

Row | SMILES | MIC (Streptococcus pyogenes [1]) | MIC (Escherichia coli) | MIC (Streptococcus pyogenes [2]) | MIC (Staphylococcus aureus [4]) | MIC (Streptococcus pneumoniae [5]) | MIC (Streptococcus pneumoniae [6]) | MIC [7] | MIC (Pseudomonas aeruginosa) | MIC (Bacillus subtilis [8]) | MIC (Staphylococcus aureus [9]) | MIC (Streptococcus pneumoniae [10]) | Ratio (Streptococcus pneumoniae [12]) | Ratio (Streptococcus pneumoniae [13]) | Ratio (Streptococcus pneumoniae [15]) | Ratio (Streptococcus pneumoniae [17]) | other results
1 | CCCCCCNC(=O)O[C@H]1[C@H](C)[C@@H](O[C@@H]2O[C@H](C)C[C@H](N(C)C)[C@H]2OC(C)=O)[C@](C)(O)C[C@@H](C)CN(C)[C@H](C)[C@H]2OC(=O)O[C@]2(C)[C@@H](CC)OC(=O)[C@@H]1C | 32 µg/mL (≈ 40.7 µM) | 128 µg/mL (≈ 163 µM) | 4 µg/mL (≈ 5.09 µM) | 32 µg/mL (≈ 40.7 µM) | 16 µg/mL (≈ 20.4 µM) | 64 µg/mL (≈ 81.4 µM) | 16 µg/mL (≈ 20.4 µM) | 128 µg/mL (≈ 163 µM) | 8 µg/mL (≈ 10.2 µM) | 16 µg/mL (≈ 20.4 µM) | 64 µg/mL (≈ 81.4 µM) |  |  |  |  | Ratio (Streptococcus pyogenes [3]): 8; Ratio (Streptococcus pyogenes [11]): 8
2 | CC[C@H]1OC(=O)[C@H](C)[C@@H](OC(=O)Nc2cccc(C)c2)[C@H](C)[C@@H](O[C@@H]2O[C@H](C)C[C@H](N(C)C)[C@H]2O)[C@](C)(O)C[C@@H](C)CN(C)[C@H](C)[C@@H](OC(=O)NCc2ccc(C)cc2)[C@]1(C)O | 32 µg/mL (≈ 36.7 µM) | 64 µg/mL (≈ 73.5 µM) | 4 µg/mL (≈ 4.59 µM) | 128 µg/mL (≈ 147 µM) | 16 µg/mL (≈ 18.4 µM) | 32 µg/mL (≈ 36.7 µM) | 4 µg/mL (≈ 4.59 µM) | 64 µg/mL (≈ 73.5 µM) | 8 µg/mL (≈ 9.18 µM) | 8 µg/mL (≈ 9.18 µM) | 64 µg/mL (≈ 73.5 µM) |  |  |  |  | 
3 | CC[C@H]1OC(=O)[C@H](C)[C@@H](OC(=O)Nc2cccc(C)c2)[C@H](C)[C@@H](O[C@@H]2O[C@H](C)C[C@H](N(C)C)[C@H]2O)[C@](C)(O)C[C@@H](C)CN(C)[C@H](C)[C@@H](OC(=O)NCc2ccccc2Cl)[C@]1(C)O | 32 µg/mL (≈ 35.9 µM) | 64 µg/mL (≈ 71.8 µM) | 0.03 µg/mL (≈ 0.0336 µM) | 64 µg/mL (≈ 71.8 µM) | 4 µg/mL (≈ 4.49 µM) | 0.5 µg/mL (≈ 0.561 µM) | 0.25 µg/mL (≈ 0.28 µM) | 64 µg/mL (≈ 71.8 µM) | 4 µg/mL (≈ 4.49 µM) | 2 µg/mL (≈ 2.24 µM) | 8 µg/mL (≈ 8.97 µM) | 8 - 256 | 8 - 256 | 8 - 256 | 8 - 256 | Ratio (Streptococcus pneumoniae [14]): 8; Ratio (Streptococcus pneumoniae [16]): 8 - 256
4 | CC[C@H]1OC(=O)[C@H](C)[C@@H](O)[C@H](C)[C@@H](O[C@@H]2O[C@H](C)C[C@H](N(C)C)[C@H]2OC(=O)n2ccnc2)[C@](C)(O)C[C@@H](C)CN(C)[C@H](C)[C@H]2OC(=O)O[C@@]21C | 256 µg/mL (≈ 360 µM) | 64 µg/mL (≈ 90 µM) | 8 µg/mL (≈ 11.3 µM) | 128 µg/mL (≈ 180 µM) | 32 µg/mL (≈ 45 µM) | 128 µg/mL (≈ 180 µM) | 32 µg/mL (≈ 45 µM) | 64 µg/mL (≈ 90 µM) | 128 µg/mL (≈ 180 µM) | 64 µg/mL (≈ 90 µM) | 256 µg/mL (≈ 360 µM) |  |  |  |  | 
5 | CC[C@H]1OC(=O)[C@H](C)[C@@H](OC(=O)Nc2ccccc2C)[C@H](C)[C@@H](O[C@@H]2O[C@H](C)C[C@H](N(C)C)[C@H]2O)[C@](C)(O)C[C@@H](C)CN(C)[C@H](C)[C@H]2OC(=O)O[C@@]21C | 32 µg/mL (≈ 42.7 µM) | 64 µg/mL (≈ 85.3 µM) | 0.5 µg/mL (≈ 0.667 µM) | 32 µg/mL (≈ 42.7 µM) | 1 µg/mL (≈ 1.33 µM) | 4 µg/mL (≈ 5.33 µM) | 4 µg/mL (≈ 5.33 µM) | 64 µg/mL (≈ 85.3 µM) | 2 µg/mL (≈ 2.67 µM) | 4 µg/mL (≈ 5.33 µM) | 32 µg/mL (≈ 42.7 µM) |  | 128 | 256 |  | 
6 | CC[C@H]1OC(=O)[C@H](C)[C@@H](OC(=O)Nc2ccccc2)[C@H](C)[C@@H](O[C@@H]2O[C@H](C)C[C@H](N(C)C)[C@H]2O)[C@](C)(O)C[C@@H](C)CN(C)[C@H](C)[C@H]2OC(=O)O[C@@]21C | 8 µg/mL (≈ 10.9 µM) | 128 µg/mL (≈ 174 µM) | 0.25 µg/mL (≈ 0.34 µM) | 128 µg/mL (≈ 174 µM) | 16 µg/mL (≈ 21.7 µM) | 16 µg/mL (≈ 21.7 µM) | 4 µg/mL (≈ 5.44 µM) | 128 µg/mL (≈ 174 µM) | 4 µg/mL (≈ 5.44 µM) | 2 µg/mL (≈ 2.72 µM) | 16 µg/mL (≈ 21.7 µM) | 16 |  |  | 16 | Ratio (Streptococcus pyogenes [3]): 32; Ratio (Streptococcus pyogenes [11]): 32
7 | CC[C@H]1OC(=O)[C@H](C)[C@@H](OC(=O)Nc2cccc(C)c2)[C@H](C)[C@@H](O[C@@H]2O[C@H](C)C[C@H](N(C)C)[C@H]2O)[C@](C)(O)C[C@@H](C)CN(C)[C@H](C)[C@@H](OC(=O)NCc2ccc(OC)cc2)[C@]1(C)O | 128 µg/mL (≈ 144 µM) | 128 µg/mL (≈ 144 µM) | 1 µg/mL (≈ 1.13 µM) | 128 µg/mL (≈ 144 µM) | 16 µg/mL (≈ 18 µM) | 8 µg/mL (≈ 9.02 µM) | 32 µg/mL (≈ 36.1 µM) | 128 µg/mL (≈ 144 µM) | 16 µg/mL (≈ 18 µM) | 16 µg/mL (≈ 18 µM) | 128 µg/mL (≈ 144 µM) |  |  |  |  | 
8 | CCCCCCNC(=O)O[C@@H]1[C@@H](C)N(C)C[C@H](C)C[C@@](C)(O)[C@H](O[C@@H]2O[C@H](C)C[C@H](N(C)C)[C@H]2O)[C@@H](C)[C@H](OC(=O)Nc2ccc(OC)cc2)[C@@H](C)C(=O)O[C@H](CC)[C@@]1(C)O | 32 µg/mL (≈ 36.9 µM) | 128 µg/mL (≈ 148 µM) | 1 µg/mL (≈ 1.15 µM) | 128 µg/mL (≈ 148 µM) | 1 µg/mL (≈ 1.15 µM) | 8 µg/mL (≈ 9.23 µM) | 0.125 µg/mL (≈ 0.144 µM) | 128 µg/mL (≈ 148 µM) | 0.5 µg/mL (≈ 0.577 µM) | 8 µg/mL (≈ 9.23 µM) | 1 µg/mL (≈ 1.15 µM) | 256 | 128 | 256 | 256 | Ratio (Bacillus subtilis [18]): 2; Ratio [19]: 2; Ratio (Streptococcus pneumoniae [14]): 8 - 256; Ratio (Streptococcus pneumoniae [16]): 8 - 256
9 | CC[C@H]1OC(=O)[C@H](C)[C@@H](OC(=O)Nc2ccccc2C)[C@H](C)[C@@H](O[C@@H]2O[C@H](C)C[C@H](N(C)C)[C@H]2O)[C@](C)(O)C[C@@H](C)CN(C)[C@H](C)[C@@H](OC(=O)NCc2ccccc2)[C@]1(C)O | 128 µg/mL (≈ 149 µM) | 64 µg/mL (≈ 74.7 µM) | 0.03 µg/mL (≈ 0.035 µM) | 32 µg/mL (≈ 37.3 µM) | 2 µg/mL (≈ 2.33 µM) | 0.25 µg/mL (≈ 0.292 µM) | 0.25 µg/mL (≈ 0.292 µM) | 64 µg/mL (≈ 74.7 µM) | 2 µg/mL (≈ 2.33 µM) | 1 µg/mL (≈ 1.17 µM) | 32 µg/mL (≈ 37.3 µM) | 8 - 256 | 8 - 256 | 8 - 256 | 8 - 256 | Ratio (Streptococcus pneumoniae [14]): 16; Ratio (Streptococcus pneumoniae [16]): 8 - 256
10 | CC[C@H]1OC(=O)[C@H](C)[C@@H](O[C@H]2C[C@@](C)(OC)[C@@H](O)[C@H](C)O2)[C@H](C)[C@@H](O[C@@H]2O[C@H](C)C[C@H](N(C)C)[C@H]2O)[C@](C)(O)C[C@@H](C)CN(C)[C@H](C)[C@@H](O)[C@]1(C)O [AZITHROMYCIN] | 256 µg/mL (≈ 342 µM) | 64 µg/mL (≈ 85.4 µM) | 0.03 µg/mL (≈ 0.0401 µM) | 4 µg/mL (≈ 5.34 µM) | 256 µg/mL (≈ 342 µM) | 4 µg/mL (≈ 5.34 µM) | 0.25 µg/mL (≈ 0.334 µM) | 32 µg/mL (≈ 42.7 µM) | 1 µg/mL (≈ 1.34 µM) | 0.25 µg/mL (≈ 0.334 µM) | 256 µg/mL (≈ 342 µM) |  |  |  |  | 
11 | CC[C@H]1OC(=O)[C@H](C)[C@@H](O[C@H]2C[C@@](C)(OC)[C@@H](O)[C@H](C)O2)[C@H](C)[C@@H](O[C@@H]2O[C@H](C)C[C@H](N(C)C)[C@H]2O)[C@](C)(OC)C[C@@H](C)C(=O)[C@H](C)[C@@H](O)[C@]1(C)O [CLARITHROMYCIN] | 256 µg/mL (≈ 342 µM) | 32 µg/mL (≈ 42.8 µM) | 0.03 µg/mL (≈ 0.0401 µM) | 32 µg/mL (≈ 42.8 µM) | 128 µg/mL (≈ 171 µM) | 2 µg/mL (≈ 2.67 µM) | 0.25 µg/mL (≈ 0.334 µM) | 64 µg/mL (≈ 85.6 µM) | 0.25 µg/mL (≈ 0.334 µM) | 0.25 µg/mL (≈ 0.334 µM) | 256 µg/mL (≈ 342 µM) |  |  |  |  | 
